# FGF22 binding – shifts melting point of recombinant human FGF22; Q9HCT0; recombinant FGF22 thermal shift, SYPRO orange fluorescence; percent of sucrose octasulfate shift, DMSO zero; activity (Tm shift, normalised), % at 9.99 µM; 340,000 compounds, 1.5% hits; AID 651658;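 active = mean Tm shift, scaled 0 neutral to 100 positive control, at about 1.3% or above, every replicate too, limit read from the data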
# Target sequence (Q9HCT0 whole entry, looked up): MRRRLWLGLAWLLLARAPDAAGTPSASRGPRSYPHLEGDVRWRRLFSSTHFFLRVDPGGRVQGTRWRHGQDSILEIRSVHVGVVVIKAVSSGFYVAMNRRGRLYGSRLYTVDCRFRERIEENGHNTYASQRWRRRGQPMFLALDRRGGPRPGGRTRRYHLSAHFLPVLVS
# SIRT5 block – sirtuin-5 (human) deacylase inhibition. Purified SirT5, succinyl-peptide AMC, trypsin-coupled fluorescence. 330,000 compounds, 1.1% hits. inhibition, % at 15 µM. Q9NXA8; in the data active = inhibition above about 15%
# Target sequence (Q9NXA8 whole entry, looked up): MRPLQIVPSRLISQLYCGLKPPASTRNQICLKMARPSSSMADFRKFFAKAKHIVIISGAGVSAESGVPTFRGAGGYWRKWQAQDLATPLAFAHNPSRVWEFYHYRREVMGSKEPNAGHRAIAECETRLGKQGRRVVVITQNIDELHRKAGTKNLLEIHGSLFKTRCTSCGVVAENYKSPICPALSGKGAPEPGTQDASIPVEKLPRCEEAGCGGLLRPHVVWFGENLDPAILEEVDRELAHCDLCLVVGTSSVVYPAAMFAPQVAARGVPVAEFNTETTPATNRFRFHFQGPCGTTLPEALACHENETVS
# UCH37 inh – inhibitors of human deubiquitinating enzyme UCH37. AID 588478. inhibition, % (test concentration not listed). purified proteasome/UCH37, Ub-AMC cleavage fluorescence. 330,000 compounds, 0.33% hits. Q9Y5K5;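 active = mean inhibition over replicate wells above about 20%, limit read from the data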;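 note: 0% = compound-free wells with enzyme and 100% = wells lacking proteasome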
#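 Assay system: Proteasome-bound UCH37. Buffer or medium: pH 7.4 Tris-HCl (50 mM) with ovalbumin, ATP-MgCl2, DTT. Incubation: 30 min preincubation with enzyme, 25 min cleavage at room temperature. Measured by: fluorescence, ex 355 nm, em 460 nm. Read-out basis: percent inhibition. Control set: wells without proteasome as full block, compound-free enzyme plus substrate as uninhibited.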
# CASP6 VEID inh – inhibitors of human caspase-6 | P55212 | purified caspase-6, Z-VEID-R110 cleavage fluorescence | inhibition, % at 12.5 µM | 350,000 compounds, 0.53% hits | AID 686996;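 active = mean inhibition across replicates at least about 35%, with every replicate also reaching that limit, limit read from the data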;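 note: 0% = median of neutral control wells and 100% = no fluorescence left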
# NSD2 inh – NSD2 (human) methyltransferase inhibition; O96028; NSD2 peptide methylation, AlphaScreen, 120 min; inhibition, % at 12.5 µM; 310,000 compounds, 0.54% hits; AID 743445; in the data active = inhibition above about 50%
# Starred values were filed as active, the others as inactive; . = no result shown; ! = not confirmed by another sample. Sampled rows, rich in hits. Any-hit rate of the full collection: about 2.6%.
SMILES,FGF22 binding,SIRT5 block,UCH37 inh,CASP6 VEID inh,NSD2 inh
COCCN(C(=O)/C=C/c1ccccc1)c1c(N)n(Cc2ccccc2)c(=O)[nH]c1=O,43.2*,-5.2,3.1,3.2,6.9
CCCCNC(=O)C[C@@H]1C[C@@]2(C(=O)OC)CC(C)(C)CC=C2N(CCc2ccc(OC)c(OC)c2)C1=O,40.3*,.,.,2.7,.
C[C@H]1CN([C@@H](C)CO)C(=O)c2cc(-c3ccccc3)cnc2O[C@@H]1CN(C)C(=O)Nc1ccc2c(c1)OCO2,0.1,9.5*,.,-1.5,.
C[C@@H]1CN([C@@H](C)CO)C(=O)c2cc(-c3ccccc3)cnc2O[C@H]1CN(C)C(=O)Nc1ccc2c(c1)OCO2,-0.2,-0.7,.,-0.8,.
Cc1c(C=NNC(=O)c2cccnc2)cc(C#N)n1C,.,.,6.7,.,.
CN(C)N1C(N)=C(C#N)C(c2ccc(F)cc2)C2=C1CCCC2=O (stereo not drawn),0.0,-1.2,1.3,1.3,-0.2
Cc1ccc(S(=O)(=O)Nc2cccc3c2O[C@H](CN(C)S(=O)(=O)c2cn(C)cn2)[C@@H](C)CN([C@H](C)CO)C3=O)cc1,-0.1,2.2,.,-2.1,.
C[C@@H]1CN([C@@H](C)CO)C(=O)c2cc(Br)cnc2O[C@H]1CN(C)Cc1cccnc1,-0.1,35.6*!,.,0.5,.
CCOC(=O)C1CCN(C2=C(NS(=O)(=O)c3ccc(Br)cc3)C(=O)c3ccccc3C2=O)CC1,-0.4,22.6*,23.1*,8.6,.
C[C@@H]1CN([C@H](C)CO)C(=O)c2c(c3ccccc3n2C)-c2ccccc2CO[C@@H]1CN(C)Cc1ccc2c(c1)OCCN2C,-0.5,15.9*,.,0.1,.
C[C@H](CO)N1C[C@H](C)[C@H](CN(C)C)Oc2ncc(C#CC3CC3)cc2C1=O,0.0,0.2,.,-7.6,.
CCOC(=O)C1=C(O)/C(=C/c2ccc(OCC(=O)O)c(OCC)c2)SC1=Nc1ccc(OC)cc1,.,14.4,13.5,35.5*,7.5
O=C(C1CCOCC1)N1CC(=O)N2[C@H](CO)[C@@H](c3ccc(C#CCc4ccccc4)cc3)[C@H]2C1,.,16.5*,.,0.8,.
O=C(Nc1cccc(N2C(=O)C3CCCCC3C2=O)c1)c1ccccc1 (stereo not drawn),0.2,0.0,4.3,9.9,-0.4
COc1ccc(NC(=O)Nc2ccc3c(c2)C(=O)N([C@H](C)CO)C[C@H](C)[C@@H](CN(C)C(=O)CCCN(C)C)OCCCC[C@H](C)O3)cc1,-0.5,-3.2,.,-0.9,.
CCOc1cc(-c2sc(Nc3cc(C)ccc3OC)n[n+]2-c2ccccc2)ccc1OC,0.1,.,1.7,-6.1,.
CC(=O)N1CCCc2cc(S(=O)(=O)CCC(=O)N3CCN(c4cccc(C)c4)C(C)C3)ccc21 (stereo not drawn),-0.2,4.2,4.1,22.8,.
CC1C(=O)N2CCCc3cc(S(=O)(=O)NCCc4ccccc4)cc1c32 (stereo not drawn),0.0,72.1*,0.4,.,-0.2
O=C(NC[C@@H]1[C@@H](c2ccccc2)[C@@H](CO)N1Cc1cccnc1)c1ccccn1,-0.7,6.2,.,-2.9,.
COc1ccc(-c2ccc([C@@H]3[C@H]4CN(C(=O)Cc5ccccn5)CC(=O)N4[C@H]3CO)cc2)cc1,.,27.7*,.,.,.
OC(Cc1ccncc1)c1ccccc1Cl (stereo not drawn),43.4*,.,3.2,-2.5,1.1
C[C@@H]1CCCCO[C@H](CN(C)C(=O)Nc2ccc3c(c2)OCO3)[C@H](C)CN([C@@H](C)CO)C(=O)c2cc(NS(=O)(=O)c3ccc(F)cc3)ccc2O1,-0.3,.,.,.,.
COc1ccc(-c2nnc(SCC(=O)NCC3CCCO3)n2C)cc1 (stereo not drawn),.,-3.8,0.0,7.1,12.0
CCCCNc1nc2c(c(=O)[nH]c(=O)n2C)n1CCCc1ccccc1,43.3*,.,.,-4.3,-0.1
CCc1ccccc1NC(=S)NC1CC2CCC(C1)N2Cc1ccco1 (stereo not drawn),0.1,0.6,-0.9,-2.2,9.7
SMILES,FGF22 binding,SIRT5 block,UCH37 inh,CASP6 VEID inh,NSD2 inh
O=C(NN=Cc1cccnc1)c1ccc(O)cc1,.,.,3.4,.,.
C[C@@H]1CN([C@H](C)CO)C(=O)c2cc(C#Cc3ccncc3)cnc2O[C@@H]1CN(C)S(=O)(=O)c1ccccc1F,-0.1,-0.8,.,0.4,.
CCCc1cc(C(=O)OC)c(NC(=O)CCC(=O)O)s1,43.2*,0.1,2.7,-2.0,-2.3
COc1cc(/C=C/C(=O)OCC(=O)NCCc2ccccc2)cc(OC)c1OC,43.6*,-2.1,-23.5,-1.3,-1.4
COc1cc(/C=C2\C(=N)N3N=C(S(C)(=O)=O)SC3=NC2=O)cc(OC)c1OCCOc1cccc(C)c1,2.0*,2.1,5.9,7.8,18.4
C[C@@H]1CN([C@@H](C)CO)C(=O)c2c(c3ccccc3n2C)-c2ccccc2CO[C@@H]1CN(C)Cc1cccc(O)c1,-0.4,22.7*,.,0.0,.

# Assay outcomes: PubChem, several laboratories
